Experiment [1] concerns the target T1, Penicillin-binding protein 1A (Escherichia coli K-12) (UniProt P02918).
T1 sequence (whole entry): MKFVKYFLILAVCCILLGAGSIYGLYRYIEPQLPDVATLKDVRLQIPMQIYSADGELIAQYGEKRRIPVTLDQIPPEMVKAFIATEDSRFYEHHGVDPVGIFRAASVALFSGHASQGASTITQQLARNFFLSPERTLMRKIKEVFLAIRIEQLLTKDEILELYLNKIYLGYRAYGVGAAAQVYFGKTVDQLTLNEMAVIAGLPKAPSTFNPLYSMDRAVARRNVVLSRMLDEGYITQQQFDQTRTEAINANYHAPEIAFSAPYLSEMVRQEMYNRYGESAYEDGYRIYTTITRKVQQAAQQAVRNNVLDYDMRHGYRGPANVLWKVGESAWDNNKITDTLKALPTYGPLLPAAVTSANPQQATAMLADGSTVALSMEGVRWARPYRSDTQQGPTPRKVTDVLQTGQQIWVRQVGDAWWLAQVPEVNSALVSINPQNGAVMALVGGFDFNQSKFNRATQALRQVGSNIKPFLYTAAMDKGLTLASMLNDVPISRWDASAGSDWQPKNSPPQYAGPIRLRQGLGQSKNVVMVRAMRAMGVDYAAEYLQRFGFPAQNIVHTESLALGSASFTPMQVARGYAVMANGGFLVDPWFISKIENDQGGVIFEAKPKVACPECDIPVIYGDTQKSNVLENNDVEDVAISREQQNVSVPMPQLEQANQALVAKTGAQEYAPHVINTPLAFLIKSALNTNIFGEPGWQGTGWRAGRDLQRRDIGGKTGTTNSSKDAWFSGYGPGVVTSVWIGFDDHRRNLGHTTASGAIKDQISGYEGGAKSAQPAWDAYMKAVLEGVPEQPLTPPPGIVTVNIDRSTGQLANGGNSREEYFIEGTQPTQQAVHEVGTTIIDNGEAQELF
In words: Affinity against penicillin binding protein 1a of Escherichia coli UB1005 (DC0) was evaluated. The method in brief: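 Solubilized membranes from sonicated E. coli UB1005 were used. Binding to penicillin-binding proteins was measured as inhibition of [14C]penicillin G binding.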

Experiment [2] concerns the target T2, Penicillin-binding protein 1B (Escherichia coli K-12) (UniProt P02919).
T2 sequence (whole entry): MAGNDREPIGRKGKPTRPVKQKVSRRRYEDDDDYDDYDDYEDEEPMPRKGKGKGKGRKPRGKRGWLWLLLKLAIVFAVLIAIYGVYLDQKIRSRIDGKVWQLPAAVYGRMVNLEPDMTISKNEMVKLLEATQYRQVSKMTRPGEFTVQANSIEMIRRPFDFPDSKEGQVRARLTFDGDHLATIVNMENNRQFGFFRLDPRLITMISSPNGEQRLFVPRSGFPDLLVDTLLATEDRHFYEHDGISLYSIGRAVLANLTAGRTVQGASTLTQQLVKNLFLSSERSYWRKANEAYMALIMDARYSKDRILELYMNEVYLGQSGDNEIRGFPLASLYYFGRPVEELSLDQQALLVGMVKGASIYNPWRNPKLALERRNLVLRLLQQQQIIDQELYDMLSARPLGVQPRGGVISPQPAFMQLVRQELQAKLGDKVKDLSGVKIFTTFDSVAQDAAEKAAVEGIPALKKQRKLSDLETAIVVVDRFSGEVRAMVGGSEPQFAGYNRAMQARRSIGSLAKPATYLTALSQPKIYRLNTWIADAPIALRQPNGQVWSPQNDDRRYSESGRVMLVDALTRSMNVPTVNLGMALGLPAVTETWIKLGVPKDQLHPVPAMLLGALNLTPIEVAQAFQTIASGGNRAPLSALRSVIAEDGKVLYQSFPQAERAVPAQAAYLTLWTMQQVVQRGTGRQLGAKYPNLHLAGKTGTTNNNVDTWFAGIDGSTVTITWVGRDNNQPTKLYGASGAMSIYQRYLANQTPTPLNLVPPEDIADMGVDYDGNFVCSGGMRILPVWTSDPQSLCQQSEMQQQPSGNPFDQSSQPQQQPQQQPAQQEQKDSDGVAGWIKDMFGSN
In words: Affinity for penicillin binding protein 1b of Escherichia coli UB1005 (DC0) was evaluated. On the set-up: unit not given here. The method in brief:
(§1)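 Solubilised membranes from sonicated E. coli UB1005 served as the binding-protein source. Binding was read as inhibition of [14C]penicillin G binding.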

The target in experiment [3] is T3, Peptidoglycan D,D-transpeptidase MrdA (Escherichia coli K-12) (UniProt P0AD65).
T3 sequence (whole entry): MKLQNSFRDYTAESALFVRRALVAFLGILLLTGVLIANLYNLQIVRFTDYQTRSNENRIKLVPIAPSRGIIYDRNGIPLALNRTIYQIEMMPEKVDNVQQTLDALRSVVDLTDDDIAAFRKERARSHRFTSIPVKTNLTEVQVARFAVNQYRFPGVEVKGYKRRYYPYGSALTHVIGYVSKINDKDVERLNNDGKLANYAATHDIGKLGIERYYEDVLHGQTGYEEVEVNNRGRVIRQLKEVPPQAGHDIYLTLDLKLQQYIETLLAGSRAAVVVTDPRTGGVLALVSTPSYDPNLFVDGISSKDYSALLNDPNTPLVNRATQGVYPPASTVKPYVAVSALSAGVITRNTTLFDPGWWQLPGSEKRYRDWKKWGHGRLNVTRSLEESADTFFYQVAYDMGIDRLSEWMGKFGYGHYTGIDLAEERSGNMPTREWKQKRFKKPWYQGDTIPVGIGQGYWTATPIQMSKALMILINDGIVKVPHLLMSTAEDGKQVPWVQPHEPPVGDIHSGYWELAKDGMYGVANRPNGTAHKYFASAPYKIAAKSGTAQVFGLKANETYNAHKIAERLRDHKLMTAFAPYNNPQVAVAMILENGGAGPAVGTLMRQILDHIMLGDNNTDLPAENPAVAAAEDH
In words: Affinity for penicillin binding protein 2 of Escherichia coli UB1005 (DC0) was evaluated. On the set-up: unit not given here. The procedure, abridged: as §1

For a further experiment, the system named is Escherichia coli. Description: Minimum inhibitory concentration against E. coli UB1005 (DC0).
A further experiment relates to Citrobacter freundii. Description: In vitro minimum inhibitory concentration was measured against Citrobacter freundii BS-16 (beta lactamase producer) strain. Format: functional. The procedure, abridged:
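MICs were determined by agar dilution with 2-fold dilutions giving final 128–0.0156 µg/mL, extended to 0.000977 µg/mL where needed. Streptococci were tested on brain heart infusion agar plus 20 units/mL catalase, Proteus on Mueller-Hinton with 3% agar, and others on Mueller-Hinton agar. Inocula were 100-fold-diluted overnight cultures, about 3 × 10^4 CFU/spot, read after overnight incubation at 36 °C.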

A further experiment relates to Enterococcus faecalis. In words: In vitro minimum inhibitory concentration was measured against Enterococcus faecalis ATCC 29212 strain. It is filed as functional. The method in brief:
(§2)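 Streptococci were tested on brain heart infusion agar plus 20 units/mL catalase, Proteus on Mueller-Hinton with 3% agar, and others on Mueller-Hinton agar. Inocula were 100-fold-diluted overnight cultures, about 3 × 10^4 CFU/spot, read after overnight incubation at 36 °C.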

In experiment [4] the test system is Klebsiella pneumoniae. Description: Tested for its efficacy against systemic murine infection caused by Klebsiella pneumoniae A. It is filed as functional. The method in brief:
(§3)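 CD1 Swiss albino mice (18-20 g) were infected intraperitoneally with 0.5 mL of diluted culture. Within 5 min they received 1.0 mL test solution subcutaneously at the dorsal neck, in dilutions spanning 250–0.05 mg/kg. P. aeruginosa groups received a second dose at 3 h. Groups were six mice. ED50 was calculated by Reed–Muench interpolation of cumulative survival.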

Experiment [5] relates to Klebsiella pneumoniae. Description: In vitro minimum inhibitory concentration was measured against Klebsiella pneumoniae A strain. It is filed as functional. The method in brief:
as §2

A further experiment concerns Micrococcus luteus. In words: In vitro minimum inhibitory concentration was measured against Micrococcus luteus ATCC 9341 strain. It is filed as functional. The procedure, abridged:
as §2

The test system of the next experiment is Proteus mirabilis. In words: In vitro minimum inhibitory concentration was measured against Proteus mirabilis 90 strain. Format: functional. The procedure, abridged: as §2
Another experiment has as its system Pseudomonas aeruginosa. Description: Tested for its efficacy against systemic murine infection caused by Pseudomonas aeruginosa 8780. Format: functional. The method in brief: as §3
In experiment [6] the test system is Serratia marcescens. Description: In vitro minimum inhibitory concentration was measured against Serratia marcescens 1071(beta lactamase producer) strain. It is filed as functional. The method in brief:
as §2

For experiment [7], the system named is Streptococcus pneumoniae. In words: Tested for its efficacy against systemic murine infection caused by Streptococcus pneumoniae 6301. It is filed as functional. The method in brief:
as §3

In experiment [8] the test system is Serratia marcescens. In words: Tested for its efficacy against systemic murine infection caused by Serratia marcescens SM. It is filed as functional. The method in brief: as §3
Experiment [9] deals with Staphylococcus aureus. Description: In vitro minimum inhibitory concentration was measured against Staphylococcus aureus 67-0 (Methicillin resistant) strain. It is filed as functional.
Experiment [10] relates to Staphylococcus aureus. Description: In vitro minimum inhibitory concentration was measured against Staphylococcus aureus 753 (Methicillin resistant) strain. It is filed as functional.
For experiment [11], the system named is Streptococcus pneumoniae. Description: In vitro minimum inhibitory concentration was measured against Streptococcus pneumoniae 6301 strain. Format: functional. The method in brief:
as §2

Experiment [12] concerns Staphylococcus aureus. In words: Tested for its efficacy against systemic murine infection caused by Staphylococcus aureus smith. Format: functional. The procedure, abridged:
as §3

For a further experiment, the system named is Streptococcus pyogenes. In words: In vitro minimum inhibitory concentration was measured against Streptococcus pyogenes 4 strain. It is filed as functional. The procedure, abridged: as §2

Each structure is given as a SMILES string. ≈ marks a conversion by molar mass, not a printed value.

The values below come from ChEMBL document CHEMBL1127320, “Dual-action cephalosporins incorporating a 3'-tertiary-amine-linked quinolone” (J Med Chem, 1994).

In general, ED50 refers to the dose that gives a 50% effect, or the effect in half of the subjects.

As for `CC(C)(O/N=C(\C(=O)N[C@@H]1C(=O)N2C(C(=O)[O-])=C(C[n+]3ccccc3)CS[C@H]12)c1csc(N)n1)C(=O)O`, the Binding affinity in experiment [1] is 10; in experiment [2], 10; in [3] it was greater than 100. Moreover, the MIC against Escherichia coli is 0.125 mg/L (≈ 0.229 µM).
As to `CCN1CCN(C(=O)N[C@@H](C(=O)N[C@@H]2C(=O)N3C(C(=O)O)=C(CSc4nnnn4C)CS[C@H]23)c2ccc(O)cc2)C(=O)C1=O`, the Binding affinity in [1] was found to be 10; in [2] it was 10; in experiment [3], 2. Also, the MIC against Escherichia coli was 0.031 mg/L (≈ 0.048 µM).
Consider `O=C(O)c1cn(C2CC2)c2cc(N3CCNCC3)c(F)cc2c1=O` [CIPROFLOXACIN], for which the MIC came out at 0.031 mg/L (≈ 0.0936 µM) in the experiment on Citrobacter freundii; 1 mg/L (≈ 3.02 µM) with Enterococcus faecalis; 0.25 mg/L (≈ 0.754 µM) in the experiment with Klebsiella pneumoniae [5]; 2 mg/L (≈ 6.04 µM) against Micrococcus luteus; 0.063 mg/L (≈ 0.19 µM) with Proteus mirabilis; 0.063 mg/L (≈ 0.19 µM) against Serratia marcescens [6]. Moreover, the MIC against Staphylococcus aureus [9] is 0.5 mg/L (≈ 1.51 µM); with Staphylococcus aureus [10], 0.25 mg/L (≈ 0.754 µM); against Streptococcus pneumoniae [11], 1 mg/L (≈ 3.02 µM); in the experiment on Streptococcus pyogenes, 0.5 mg/L (≈ 1.51 µM). For the same molecule, the ED50 in the experiment with Klebsiella pneumoniae [4] is 1 mg/kg; in the experiment with Pseudomonas aeruginosa it was 4 mg/kg; with Streptococcus pneumoniae [7], greater than 100 mg/kg; with Serratia marcescens [8], less than 0.5 mg/kg; in the experiment with Staphylococcus aureus [12] it was 3 mg/kg.
